Experimental findings from ChEMBL document CHEMBL1158589, “Benzimidazole and imidazole inhibitors of histone deacetylases: Synthesis and biological activity” (Bioorg Med Chem Lett, 2010) are described below.

One experiment deals with A549. In words: Cytotoxicity against human A549 cells assessed as NADH level after 72 hrs by MTS cells. It is filed as functional, cell-based. The note with it: A549, 72 h. A digest of the protocol:
(§1)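 Human A549 lung, HL60 leukemia and PC3 prostate cancer lines incubated with compound for 72 h. Viability read by MTS colorimetric assay from remaining NADH; EC50 calculated; mean of at least two experiments.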

In another experiment the target is T1, Histone deacetylase 8 (Homo sapiens, UniProt Q9BY41).
T1 sequence (Q9BY41 whole entry): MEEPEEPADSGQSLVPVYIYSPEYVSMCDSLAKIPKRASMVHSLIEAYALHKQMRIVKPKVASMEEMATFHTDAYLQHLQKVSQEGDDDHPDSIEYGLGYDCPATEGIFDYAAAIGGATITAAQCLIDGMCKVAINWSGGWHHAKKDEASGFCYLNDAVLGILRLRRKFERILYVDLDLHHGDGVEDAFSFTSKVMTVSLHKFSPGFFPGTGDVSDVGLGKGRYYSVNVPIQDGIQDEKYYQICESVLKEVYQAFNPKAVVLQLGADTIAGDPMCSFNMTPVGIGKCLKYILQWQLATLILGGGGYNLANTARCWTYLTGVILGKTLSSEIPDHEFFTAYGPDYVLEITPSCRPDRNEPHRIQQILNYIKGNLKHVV
Briefly: Inhibition of human recombinant HDAC8.

Another experiment relates to HL-60. In words: Cytotoxicity against human HL60 cells assessed as NADH level after 72 hrs by MTS cells. The settings on record: HL-60, 72 h. In kind it is functional, cell-based. In short, it runs like this:
as §1

The target of experiment [1] is T2, Protein deacetylase HDAC6 (Homo sapiens, UniProt Q9UBN7).
T2 sequence (Q9UBN7 whole entry): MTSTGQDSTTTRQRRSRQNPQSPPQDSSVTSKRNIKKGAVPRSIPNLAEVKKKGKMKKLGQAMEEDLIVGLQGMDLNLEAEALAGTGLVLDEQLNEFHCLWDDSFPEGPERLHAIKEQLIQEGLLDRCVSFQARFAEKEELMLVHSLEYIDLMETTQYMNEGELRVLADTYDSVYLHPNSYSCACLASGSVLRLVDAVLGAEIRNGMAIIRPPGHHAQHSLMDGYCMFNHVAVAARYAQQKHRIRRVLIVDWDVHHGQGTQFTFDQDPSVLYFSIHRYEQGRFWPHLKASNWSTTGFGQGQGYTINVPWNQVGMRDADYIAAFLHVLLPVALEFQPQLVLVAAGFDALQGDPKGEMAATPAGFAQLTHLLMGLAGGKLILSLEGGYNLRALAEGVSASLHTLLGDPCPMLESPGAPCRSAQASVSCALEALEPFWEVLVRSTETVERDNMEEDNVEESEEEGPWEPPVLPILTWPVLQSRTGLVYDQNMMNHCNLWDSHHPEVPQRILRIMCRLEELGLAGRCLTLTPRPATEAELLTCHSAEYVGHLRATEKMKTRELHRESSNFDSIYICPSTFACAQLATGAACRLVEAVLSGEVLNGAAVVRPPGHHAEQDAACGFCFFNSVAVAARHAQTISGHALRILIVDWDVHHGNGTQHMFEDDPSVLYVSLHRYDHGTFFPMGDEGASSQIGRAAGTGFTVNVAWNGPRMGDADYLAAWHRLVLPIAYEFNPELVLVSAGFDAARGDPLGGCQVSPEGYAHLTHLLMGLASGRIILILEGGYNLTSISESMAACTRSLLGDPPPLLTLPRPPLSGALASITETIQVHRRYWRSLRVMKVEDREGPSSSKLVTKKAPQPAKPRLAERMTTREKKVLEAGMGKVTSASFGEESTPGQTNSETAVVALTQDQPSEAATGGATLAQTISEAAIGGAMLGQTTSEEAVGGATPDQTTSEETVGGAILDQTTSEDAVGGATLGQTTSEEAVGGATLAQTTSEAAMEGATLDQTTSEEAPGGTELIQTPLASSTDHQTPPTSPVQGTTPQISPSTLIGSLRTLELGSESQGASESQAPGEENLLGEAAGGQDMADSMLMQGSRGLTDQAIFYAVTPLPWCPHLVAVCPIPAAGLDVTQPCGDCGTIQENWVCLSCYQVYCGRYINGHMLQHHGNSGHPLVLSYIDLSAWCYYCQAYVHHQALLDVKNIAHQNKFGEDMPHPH
In words: Inhibition of human recombinant HDAC6. A digest of the protocol:
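Purified recombinant human HDAC-2 or HDAC-6 at known enzyme concentration with tBOC(Ac)-Lys-AMC as substrate. IC50 is the mean of at least three experiments.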

A further experiment concerns PC-3. Briefly: Cytotoxicity against human PC3 cells assessed as NADH level after 72 hrs by MTS cells. In kind it is functional, cell-based. The note with it: PC-3, 72 h. In short, it runs like this: as §1

Molecules are shown by their SMILES.

For `Cc1nc(-c2cccc(/C=C/C(=O)NO)c2)n(CCc2ccccc2)c1Cc1ccccc1`, the concentration giving a half-maximal response (EC50) (as a rule, the concentration at which the effect is half-maximal) with A549 turned out to be 300 nM; with HL-60 it was 50 nM; with PC-3 it was 200 nM. Besides, the results for the IC50 (at Histone deacetylase 8; in experiment [1]) were 20 nM and 50 nM, respectively.
With `Cc1c(-c2ccccc2)nc(-c2cccc(/C=C/C(=O)NO)c2)n1[C@@H]1CCCN(C)C1`, the EC50 turned out to be 600 nM in the experiment on A549, 40 nM with HL-60 and 100 nM with PC-3. Also, the 50% inhibitory concentration (IC50) (usually the concentration needed to halve the response being measured) on Histone deacetylase 8 came to 50 nM; in experiment [1] it was 63 nM.
As for `CN1CCC[C@H](n2c(-c3cccc(/C=C/C(=O)NO)c3)nc3ccccc32)C1`, the values for the EC50 with A549, in the experiment with HL-60 and with PC-3 were 1200 nM, 160 nM and 300 nM, respectively. The half-maximal inhibitory concentration (IC50) came out at 160 nM on Histone deacetylase 8 and 50 nM in experiment [1].
For `CCN(CC)CCn1c(-c2cccc(/C=C/C(=O)NO)c2)nc2ccccc21`, the EC50 in the experiment with A549 stood at 4000 nM; in the experiment on HL-60, 800 nM; with PC-3, 1200 nM. Besides, the IC50 on Histone deacetylase 8 is 63 nM; in experiment [1] it was 79 nM.
On to `O=C(/C=C/c1cccc(-c2nc3ccccc3n2CCc2ccccc2)c1)NO`, for which the EC50 was found to be 2500 nM with A549, 300 nM with HL-60 and 400 nM with PC-3. The figures for the half-maximal inhibitory concentration (IC50) (at Histone deacetylase 8; in experiment [1]) were 25 nM and 31 nM, respectively.
Taken in the same sequence, the figures for `Cc1nc(-c2cccc(/C=C/C(=O)NO)c2)n(CCN2CCOCC2)c1Cc1ccccc1` were 2500 nM, 200 nM, 600 nM, 63 nM and 79 nM.
Taken in the same sequence, the figures for `CC(C)N(CCn1c(-c2cccc(/C=C/C(=O)NO)c2)nc2ccccc21)C(C)C` were 5000 nM, 5000 nM, 3100 nM, 200 nM and 100 nM.
The matching figures for `Cc1nc(-c2cccc(/C=C/C(=O)NO)c2)n([C@@H]2CCCN(C)C2)c1-c1ccccc1`: 400 nM, 30 nM, 100 nM, 100 nM and 79 nM.
Regarding `Cc1nc(-c2cccc(/C=C/C(=O)NO)c2)n(CCN2CCOCC2)c1-c1ccccc1`, the half-maximal effective concentration (EC50) in the experiment on A549 turned out to be 4000 nM; with HL-60, 300 nM; in the experiment with PC-3, 1000 nM. Further, the IC50 is 79 nM at Histone deacetylase 8 and 120 nM in experiment [1].
Taken in the same sequence, the figures for `O=C(/C=C/c1cccc(-c2nc3ccccc3n2CCN2CCCCC2)c1)NO` were 1200 nM, 300 nM, 600 nM, 100 nM and 40 nM.
The matching figures for `CCN1CCC[C@H](n2c(-c3cccc(/C=C/C(=O)NO)c3)nc3ccccc32)C1`: 600 nM, 80 nM, 200 nM, 160 nM and 79 nM.
Taken in the same sequence, the figures for `Cc1c(Cc2ccccc2)nc(-c2cccc(/C=C/C(=O)NO)c2)n1CCc1ccccc1` were 800 nM, 200 nM, 500 nM, 16 nM and 63 nM.
With `O=C(/C=C/c1cccc(-c2nc3ccccc3n2Cc2ccccc2)c1)NO`, the concentration giving a half-maximal response (EC50) worked out at 6300 nM in the experiment on A549, 5000 nM in the experiment with HL-60 and 1200 nM in the experiment with PC-3. Also, the IC50 at Histone deacetylase 8 worked out at 40 nM; in experiment [1], 63 nM.
The matching figures for `CN(C)CCn1c(-c2cccc(/C=C/C(=O)NO)c2)nc2ccccc21`: 7900 nM, 1000 nM, 2500 nM, 160 nM and 79 nM.
Regarding `Cc1c(-c2ccccc2)nc(-c2cccc(/C=C/C(=O)NO)c2)n1[C@@H]1CCCN(C(C)C)C1`, the 50% effective concentration (EC50) in the experiment with A549 worked out at 500 nM; with HL-60, 40 nM; in the experiment on PC-3, 100 nM. For the same molecule, the IC50 is 31 nM at Histone deacetylase 8 and 79 nM in experiment [1].
For the molecule `O=C(/C=C/c1cccc(-c2nc3ccccc3[nH]2)c1)NO`, the EC50 in the experiment with A549 turned out to be 25000 nM; with HL-60, 3100 nM; with PC-3 it was 10000 nM. For the same molecule, the IC50 came out at 63 nM at Histone deacetylase 8 and 100 nM in experiment [1].
Taken in the same sequence, the figures for `CCN1CCC[C@@H](n2c(-c3cccc(/C=C/C(=O)NO)c3)nc(-c3ccccc3)c2C)C1` were 300 nM, 30 nM, 50 nM, 31 nM and 100 nM.
The matching figures for `O=C(/C=C/c1cccc(-c2nc3ccccc3n2[C@@H]2CCCNC2)c1)NO`: 1000 nM, 100 nM, 100 nM, 120 nM and 79 nM.
Taken in the same sequence, the figures for `Cn1c(-c2cccc(/C=C/C(=O)NO)c2)nc2ccccc21` were 12000 nM, 2000 nM, 7900 nM, 100 nM and 79 nM.
As to `Cc1c(-c2ccccc2)nc(-c2cccc(/C=C/C(=O)NO)c2)n1CCN1CCOCC1`, the 50% effective concentration (EC50) in the experiment with A549 is 6300 nM; in the experiment on HL-60, 300 nM; with PC-3, 1000 nM. For the same molecule, the values for the IC50 (on Histone deacetylase 8; in experiment [1]) were 79 nM and 63 nM, respectively.
Taken in the same sequence, the figures for `CCN1CCC[C@@H](n2c(-c3cccc(/C=C/C(=O)NO)c3)nc(C)c2C)C1` were 300 nM, 40 nM, 80 nM, 100 nM and 120 nM.
As for `CCN1CCC[C@@H](n2c(-c3cccc(/C=C/C(=O)NO)c3)nc(C)c2-c2ccccc2)C1`, the concentration giving a half-maximal response (EC50) is 300 nM in the experiment with A549, 40 nM with HL-60 and 80 nM in the experiment on PC-3. Further, the figures for the IC50 (on Histone deacetylase 8; in experiment [1]) were 50 nM and 79 nM, respectively.
